Results taken from article PMC5193105 (Proteins, 2016).

Key:
[1] = molecular target: wildtype hPFKFB2 (Homo sapiens, UniProt O60825); assay: 2-kinase inhibition assay; format: biochemical; settings: wild-type; for Ki: Citrate Kis
Method in brief: (§1)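 His-tagged enzyme was expressed in E. coli BL21 C41(DE3) and purified by Ni-NTA then SP Sepharose. Step 1 used 130 nM enzyme in 20 mM TES pH 8.0, 1 mM DTT, 2 mM MgCl2 and 0.5% tween, with varied citrate, ATP and Fru-6-P (fixed substrate 250 μM), for 10 min at 25°C. Reactions were KOH-stopped and neutralized. Fru-2,6-P2 was read by PPi-PFK/aldolase/TPI/[…] coupling as A340 over 30 min. Constants came from non-linear regression.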

[2] = molecular target: hPFKFB2 Y428A mutant (Homo sapiens, UniProt O60825, Y428A); assay: 2-kinase inhibition assay; format: biochemical; settings: for Ki: Citrate Kis
hPFKFB2 Y428A mutant, sequence (O60825 whole entry Y428A): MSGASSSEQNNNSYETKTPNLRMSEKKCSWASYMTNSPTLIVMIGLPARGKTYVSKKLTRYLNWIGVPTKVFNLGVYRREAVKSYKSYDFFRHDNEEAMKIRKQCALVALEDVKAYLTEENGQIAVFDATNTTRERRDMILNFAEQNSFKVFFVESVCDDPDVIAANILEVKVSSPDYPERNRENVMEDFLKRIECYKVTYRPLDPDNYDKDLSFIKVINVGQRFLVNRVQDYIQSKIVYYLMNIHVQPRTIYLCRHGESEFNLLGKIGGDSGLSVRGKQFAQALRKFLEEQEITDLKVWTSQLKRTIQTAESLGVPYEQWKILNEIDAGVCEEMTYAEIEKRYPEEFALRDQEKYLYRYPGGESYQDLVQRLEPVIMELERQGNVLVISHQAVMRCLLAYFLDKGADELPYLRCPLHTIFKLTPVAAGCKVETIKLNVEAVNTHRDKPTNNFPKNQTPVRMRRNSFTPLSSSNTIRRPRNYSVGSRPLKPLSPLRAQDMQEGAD
Method in brief: as §1

[3] = variable substrate ATP, fixed substrate F6P 250μM
[4] = Y428A, variable substrate ATP, fixed substrate F6P 250μM

wildtype hPFKFB2, sequence (O60825 whole entry): as the sequence (O60825 whole entry Y428A) above, with A428Y counted along it

O=C(CO)[C@@H](O)[C@H](O)[C@H](O)COP(=O)(O)O [F6P, fructose-6-phosphate]
KmF6P [1]: 80.3 ± 7.6 µM | KmF6P ([2]; Y428A): 13.8 ± 4.3 µM | increase in affinity for Fru-6-P, Y428A versus wild-type ([2]; from Km values): 6 fold

O=C(O)CC(O)(CC(=O)O)C(=O)O [Citrate]
Ki [1, 3]: 50.2 µM | Ki ([1]; variable substrate F6P, fixed substrate ATP 250μM): 80.3 ± 6.5 µM | Citrate Kii [1, 3]: 58.75 ± 9.9 µM | inhibition mechanism (in words) ([1]; versus ATP): non-competitive inhibitor | inhibition mechanism (in words) ([1]; versus F6P): competitive inhibitor | Ki [2, 4]: 2.43 ± 1 µM | Ki ([2]; Y428A, variable substrate F6P, fixed substrate ATP 250μM): 67.3 ± 4.2 µM | increase in affinity for the inhibitor, Y428A versus wild-type ([2]; Kis with ATP as variable substrate, from 50.2 μM to 2.4 μM): 20 fold | Citrate Kii [2, 4]: 3.05 ± 1.4 µM

Nc1ncnc2c1ncn2[C@@H]1O[C@H](COP(=O)(O)OP(=O)(O)OP(=O)(O)O)[C@@H](O)[C@H]1O [ATP]
KmATP [1]: 38.8 ± 5.3 µM | KmATP ([2]; Y428A): 40.7 ± 4.2 µM
